Data as given in ChEMBL document CHEMBL2346664, “Synthesis, characterization and in vitro anticancer evaluation of novel 1,2,4-triazolin-3-one derivatives” (2013).

How the values were obtained:
Format in all cases: functional
IGROV-1 = experiment: Growth inhibition of human IGROV1 cells assessed as cell growth at 10 uM after 48 hrs by sulforhodamine B assay; details: IGROV-1, 48 h, read-out: Activity
PC-3 [1] = experiment: Growth inhibition of human PC3 cells assessed as cell growth at 10 '-6 M after 48 hrs by sulforhodamine B assay; details: PC-3, 48 h, read-out: Activity
MDA-MB-435 [2] = experiment: Growth inhibition of human MDA-MB-435 cells assessed as cell growth at 10 '-4 M after 48 hrs by sulforhodamine B assay; details: MDA-MB-435, 48 h, read-out: Activity
U-251 = experiment: Growth inhibition of human U251 cells assessed as cell growth at 10 '-4 M after 48 hrs by sulforhodamine B assay; details: U-251, 48 h, read-out: Activity
[3] = Growth inhibition of human Hs 578T cells after 48 hrs by sulforhodamine B assay
How it was run: (§1)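 NCI 60-cell-line five-dose screen. Cells were plated at 5,000–40,000/well by doubling time and grown 24 h at 37 °C, 5% CO2. Time-zero plates were TCA-fixed. Drug from DMSO stock was tested at 0.01, 0.1, 1, 10 and 100 µM final for 48 h continuous exposure. Read-out was SRB at 515 nm. GI50 is the concentration giving 50% reduction in net protein increase versus untreated control.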

[4] = Growth inhibition of human Hs 578T cells assessed as growth inhibition at 10 uM after 48 hrs by sulforhodamine B assay; details: read-out: GI
SK-OV-3 [5] = experiment: Growth inhibition of human SKOV3 cells assessed as cell growth at 10 '-6 M after 48 hrs by sulforhodamine B assay; details: SK-OV-3, 48 h, read-out: Activity
OVCAR-8 [6] = experiment: Growth inhibition of human OVCAR8 cells assessed as cell growth at 10 '-8 M after 48 hrs by sulforhodamine B assay; details: OVCAR-8, 48 h, read-out: Activity
T47D = experiment: Growth inhibition of human T47D cells assessed as cell growth at 10 '-4 M after 48 hrs by sulforhodamine B assay; details: read-out: Activity
[7] = Growth inhibition of human HCC2998 cells assessed as cell growth at 10 '-4 M after 48 hrs by sulforhodamine B assay; details: HCC 2998, 48 h, read-out: Activity
HT-29 = experiment: Growth inhibition of human HT-29 cells after 48 hrs by sulforhodamine B assay; details: HT-29, 48 h; how it was run: as §1
Malme-3M = experiment: Growth inhibition of human MALME-3M cells assessed as cell growth at 10 '-5 M after 48 hrs by sulforhodamine B assay; details: read-out: Activity
SK-MEL-28 [8] = experiment: Growth inhibition of human SK-MEL-28 cells assessed as cell growth at 10 '-4 M after 48 hrs by sulforhodamine B assay; details: SK-MEL-28, 48 h, read-out: Activity
PC-3 [9] = experiment: Growth inhibition of human PC3 cells after 48 hrs by sulforhodamine B assay; details: PC-3, 48 h
MDA-MB-231 = experiment: Growth inhibition of human MDA-MB-231 cells assessed as cell growth at 10 '-7 M after 48 hrs by sulforhodamine B assay; details: MDA-MB-231, 48 h, read-out: Activity
SK-MEL-5 [10] = experiment: Growth inhibition of human SK-MEL-5 cells assessed as cell growth at 10 '-4 M after 48 hrs by sulforhodamine B assay; details: SK-MEL-5, 48 h, read-out: Activity
OVCAR-8 [11] = experiment: Growth inhibition of human OVCAR8 cells assessed as growth inhibition at 10 uM after 48 hrs by sulforhodamine B assay; details: OVCAR-8, 48 h, read-out: GI
A549 = experiment: Growth inhibition of human A549 cells assessed as cell growth at 10 '-4 M after 48 hrs by sulforhodamine B assay; details: A549, 48 h, read-out: Activity
How it was run: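 Percent growth at each of the five concentrations of the 48 h continuous-exposure NCI SRB screen. Drug stocks were in DMSO at 400× the top final concentration and diluted in medium with gentamicin. Growth was calculated as [(Ti-Tz)/(C-Tz)]×100 when Ti ≥ Tz, or [(Ti-Tz)/Tz]×100 when Ti < Tz. Tz plates were fixed at drug addition; untreated wells served as control. Absorbance was read at 515 nm.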

NCI-H460 = experiment: Growth inhibition of human NCI-H460 cells assessed as cell growth at 10 '-6 M after 48 hrs by sulforhodamine B assay; details: NCI-H460, 48 h, read-out: Activity
MDA-MB-435 [12] = experiment: Growth inhibition of human MDA-MB-435 cells assessed as cell growth at 10 '-8 M after 48 hrs by sulforhodamine B assay; details: MDA-MB-435, 48 h, read-out: Activity
HCT-15 = experiment: Growth inhibition of human HCT15 cells assessed as cell growth at 10 '-6 M after 48 hrs by sulforhodamine B assay; details: HCT-15, 48 h, read-out: Activity
SK-OV-3 [13] = experiment: Growth inhibition of human SKOV3 cells assessed as growth inhibition at 10 uM after 48 hrs by sulforhodamine B assay; details: SK-OV-3, 48 h, read-out: GI
[14] = Growth inhibition of human HCC2998 cells assessed as growth inhibition at 10 uM after 48 hrs by sulforhodamine B assay; details: HCC 2998, 48 h, read-out: GI
RPMI-8226 [15] = experiment: Growth inhibition of human RPMI8226 cells after 48 hrs by sulforhodamine B assay; details: RPMI-8226, 48 h
M14 = experiment: Growth inhibition of human M14 cells assessed as cell growth at 10 '-5 M after 48 hrs by sulforhodamine B assay; details: M14, 48 h, read-out: Activity
SK-MEL-28 [16] = experiment: Growth inhibition of human SK-MEL-28 cells assessed as growth inhibition at 10 uM after 48 hrs by sulforhodamine B assay; details: SK-MEL-28, 48 h, read-out: GI
SK-MEL-28 [17] = experiment: Growth inhibition of human SK-MEL-28 cells assessed as cell growth at 10 '-7 M after 48 hrs by sulforhodamine B assay; details: SK-MEL-28, 48 h, read-out: Activity
HOP-92 = experiment: Growth inhibition of human HOP92 cells assessed as cell growth at 10 '-4 M after 48 hrs by sulforhodamine B assay; details: HOP-92, 48 h, read-out: Activity
MDA-MB-468 = experiment: Growth inhibition of human MDA-MB-468 cells assessed as cell growth at 10 '-7 M after 48 hrs by sulforhodamine B assay; details: MDA-MB-468, 48 h, read-out: Activity
LOX IMVI = experiment: Growth inhibition of human LOXIMVI cells assessed as cell growth at 10 '-4 M after 48 hrs by sulforhodamine B assay; details: read-out: Activity
RPMI-8226 [18] = experiment: Growth inhibition of human RPMI8226 cells assessed as cell growth at 10 '-5 M after 48 hrs by sulforhodamine B assay; details: RPMI-8226, 48 h, read-out: Activity
SK-MEL-5 [19] = experiment: Growth inhibition of human SK-MEL-5 cells assessed as cell growth at 10 '-7 M after 48 hrs by sulforhodamine B assay; details: SK-MEL-5, 48 h, read-out: Activity
[20] = read-out: LD50 (the source's name)

## Cc1cc(=O)oc2cc(OCCn3c(C)nn(-c4ccc(Cl)cc4)c3=O)ccc12
IGROV-1
  growth at 10 µM: 59.7%
PC-3 [1]
  growth at 1 µM: 74%
MDA-MB-435 [2]
  growth at 100 µM: -26%
U-251
  growth at 100 µM: -4%
[3]
  GI50: 2.82 µM
  TGI: > 1 µM
[3]; [20]
  CC50: > 1 µM
[4]
  inhibition of growth at 10 µM: 65.2%
SK-OV-3 [5]
  growth at 1 µM: 88%
OVCAR-8 [6]
  growth at 0.01 µM: 95%
T47D
  growth at 100 µM: 36%
[7]
  growth at 100 µM: 17%
HT-29
  GI50: 3.82 µM
  TGI: > 1 µM
HT-29; [20]
  CC50: > 1 µM
Malme-3M
  growth at 10 µM: 28%
SK-MEL-28 [8]
  growth at 100 µM: 33%
PC-3 [9]
  GI50: 8.13 µM
  TGI: > 1 µM
PC-3 [9]; [20]
  CC50: > 1 µM
MDA-MB-231
  growth at 0.1 µM: 88%
SK-MEL-5 [10]
  growth at 100 µM: 4%
OVCAR-8 [11]
  inhibition of growth at 10 µM: 82.3%
A549
  growth at 100 µM: 27%
NCI-H460
  growth at 1 µM: 83%
MDA-MB-435 [12]
  growth at 0.01 µM: 99%
HCT-15
  growth at 1 µM: 80%
SK-OV-3 [13]
  inhibition of growth at 10 µM: 58.9%
[14]
  inhibition of growth at 10 µM: 53.3%
RPMI-8226 [15]
  GI50: 1.1 µM
  TGI: > 1 µM
RPMI-8226 [15]; [20]
  CC50: > 1 µM
M14
  growth at 10 µM: 22%
SK-MEL-28 [16]
  inhibition of growth at 10 µM: 59.2%
SK-MEL-28 [17]
  growth at 0.1 µM: 87%
HOP-92
  growth at 100 µM: 32%
MDA-MB-468
  growth at 0.1 µM: 90%
LOX IMVI
  growth at 100 µM: 30%
RPMI-8226 [18]
  growth at 10 µM: 50%
SK-MEL-5 [19]
  growth at 0.1 µM: 92%
